Consider one compound from ChEMBL document CHEMBL3867440, “Hernandezine, a Bisbenzylisoquinoline Alkaloid with Selective Inhibitory Activity against Multidrug-Resistance-Linked ATP-Binding Cassette Drug Transporter ABCB1” (J Nat Prod, 2016).

Structures are written as SMILES.

Series [1] addresses T1, ATP-dependent translocase ABCB1 (Homo sapiens, UniProt P08183). Put plainly: Inhibition of ABCB1 in human NCI-ADR-RES cells assessed as potentiation of doxorubicin-induced cytotoxicity by measuring doxorubicin resistance ratio at 50 nM after 72 hrs by MTT assay relative to parental OVCAR8 cells (reference value: 46). The note with it: ovcar-8, 72 h, 0.05 µM. It counts as cell-based. The gist of the method: (§1)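 Cells were kept in drug-free DMEM with 10% FCS for 7 days before assay, then plated at 5000 cells/well for 24 h. Drug at various concentrations was added with a nontoxic fixed level of modulator for 72 h, and the read-out was MTT. IC50 came from fitted curves (≥3 experiments). RR = IC50 of the resistant line / IC50 of the parental line.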

Series [2] deals with T1, ATP-dependent translocase ABCB1. Put plainly: Inhibition of ABCB1 in human NCI-ADR-RES cells assessed as potentiation of doxorubicin-induced cytotoxicity by measuring doxorubicin resistance ratio at 500 nM after 72 hrs by MTT assay relative to parental OVCAR8 cells (reference value: 46). The class given is cell-based. The note with it: ovcar-8, 72 h, 0.5 µM. The method in brief:
as §1

Series [3] shares this target. Put plainly: Inhibition of ABCB1 in human NCI-ADR-RES cells assessed as potentiation of vincristine-induced cytotoxicity by measuring vincristine resistance ratio at 100 nM after 72 hrs by MTT assay relative to parental OVCAR8 cells (reference value: 435). The note with it: ovcar-8, 72 h, 0.1 µM. It counts as cell-based. The gist of the method: as §1
The target is the same in series [4]. Put plainly: Inhibition of ABCB1 in human KBV1 cells assessed as potentiation of doxorubicin-induced cytotoxicity by measuring doxorubicin resistance ratio at 100 nM after 72 hrs by MTT assay relative to parental KB-3-1 cells (reference value: 34). The note with it: kbv1, 72 h, 0.1 µM. It counts as cell-based. The method in brief: as §1
Series [5] has the same target. The series is described as follows: Inhibition of ABCB1 in human KBV1 cells assessed as potentiation of colchicine-induced cytotoxicity by measuring colchicine resistance ratio at 500 nM after 72 hrs by MTT assay relative to parental KB-3-1 cells (reference value: 55). The class given is cell-based. To be noted: kbv1, 72 h, 0.5 µM. The gist of the method: as §1
Series [6] shares this target. The series is described as follows: Inhibition of ABCB1 in human NCI-ADR-RES cells assessed as potentiation of colchicine-induced cytotoxicity by measuring colchicine resistance ratio at 50 nM after 72 hrs by MTT assay relative to parental OVCAR8 cells (reference value: 59). The class given is cell-based. The note with it: ovcar-8, 72 h, 0.05 µM. The gist of the method: as §1

For series [7] the target is unchanged. Put plainly: Inhibition of ABCB1 in human NCI-ADR-RES cells assessed as potentiation of colchicine-induced cytotoxicity by measuring colchicine resistance ratio at 200 nM after 72 hrs by MTT assay relative to parental OVCAR8 cells (reference value: 59). It counts as cell-based. The note with it: ovcar-8, 72 h, 0.2 µM. The method in brief:
as §1

Series [8] relates to KB-V1. The series is described as follows: Induction of apoptosis in human KBV1 cells assessed as late apoptotic cells at 1 uM after 48 hrs by Annexin V-FITC/propidium iodide staining based FACS analysis (reference value: 7.6%). The class given is functional.
Series [9] concerns the target T1, ATP-dependent translocase ABCB1. The series is described as follows: Inhibition of ABCB1 in human NCI-ADR-RES cells assessed as potentiation of vincristine-induced cytotoxicity by measuring vincristine resistance ratio at 500 nM after 72 hrs by MTT assay relative to parental OVCAR8 cells (reference value: 435). The class given is cell-based. The note with it: ovcar-8, 72 h, 0.5 µM. The method in brief:
as §1

The target is the same in series [10]. Put plainly: Inhibition of ABCB1 in human KBV1 cells assessed as potentiation of doxorubicin-induced cytotoxicity by measuring doxorubicin resistance ratio at 500 nM after 72 hrs by MTT assay relative to parental KB-3-1 cells (reference value: 34). To be noted: kbv1, 72 h, 0.5 µM. The class given is cell-based. The gist of the method: as §1
The target is the same in series [11]. The series is described as follows: Inhibition of human ABCB1 transfected in HEK293 cells assessed as potentiation of doxorubicin-induced cytotoxicity by measuring doxorubicin resistance ratio at 200 nM after 72 hrs by CCK8 assay relative to parental HEK293 cells (reference value: 96). The class given is cell-based. To be noted: hek293, 72 h, 0.2 µM.
Series [12] shares this target. The series is described as follows: Inhibition of ABCB1 in human NCI-ADR-RES cells assessed as potentiation of colchicine-induced cytotoxicity by measuring colchicine resistance ratio at 500 nM after 72 hrs by MTT assay relative to parental OVCAR8 cells (reference value: 59). It counts as cell-based. To be noted: ovcar-8, 72 h, 0.5 µM. The method in brief: as §1

Series [13] has the same target. The series is described as follows: Inhibition of ABCB1 in human KBV1 cells assessed as potentiation of vincristine-induced cytotoxicity by measuring vincristine resistance ratio at 500 nM after 72 hrs by MTT assay relative to parental KB-3-1 cells (reference value: 356). It counts as cell-based. The note with it: kbv1, 72 h, 0.5 µM. The method in brief: as §1
In series [14] the test system is KB 3-1. Put plainly: Potentiation of colchicine-induced apoptosis in human KB-3-1 cells assessed as late apoptotic cells at 1 uM after 48 hrs by Annexin V-FITC/propidium iodide staining based FACS analysis (reference value: 25.7%). The class given is functional.
For series [15], the target named is T1, ATP-dependent translocase ABCB1. Put plainly: Inhibition of human ABCB1 transfected in HEK293 cells assessed as potentiation of doxorubicin-induced cytotoxicity by measuring doxorubicin resistance ratio at 500 nM after 72 hrs by CCK8 assay relative to parental HEK293 cells (reference value: 96). It counts as cell-based. The note with it: hek293, 72 h, 0.5 µM.

Series [16] shares this target. The series is described as follows: Inhibition of human ABCB1 transfected in HEK293 cells assessed as potentiation of doxorubicin-induced cytotoxicity by measuring doxorubicin resistance ratio at 100 nM after 72 hrs by CCK8 assay relative to parental HEK293 cells (reference value: 96). It counts as cell-based. The note with it: hek293, 72 h, 0.1 µM.
Series [17] has as its system KB 3-1. The series is described as follows: Induction of apoptosis in human KB-3-1 cells assessed as viable cells at 1 uM after 48 hrs by Annexin V-FITC/propidium iodide staining based FACS analysis (reference value: 88.4%). It counts as functional. To be noted: KB 3-1, 48 h, read-out: Activity.
For series [18], the target named is T1, ATP-dependent translocase ABCB1. Put plainly: Inhibition of ABCB1 in human NCI-ADR-RES cells assessed as potentiation of doxorubicin-induced cytotoxicity by measuring doxorubicin resistance ratio at 100 nM after 72 hrs by MTT assay relative to parental OVCAR8 cells (reference value: 46). The class given is cell-based. The note with it: ovcar-8, 72 h, 0.1 µM. The method in brief: as §1

Series [19] has as its system KB 3-1. Put plainly: Potentiation of colchicine-induced apoptosis in human KB-3-1 cells assessed as viable cells at 1 uM after 48 hrs by Annexin V-FITC/propidium iodide staining based FACS analysis (reference value: 38.9%). The note with it: KB 3-1, 48 h, read-out: Activity. It counts as functional.
For series [20], the system named is KB-V1. Put plainly: Induction of apoptosis in human KBV1 cells assessed as viable cells at 1 uM after 48 hrs by Annexin V-FITC/propidium iodide staining based FACS analysis (reference value: 86.1%). The class given is functional. To be noted: KB-V1, 48 h, read-out: Activity.
In series [21] the target is T1, ATP-dependent translocase ABCB1. The series is described as follows: Inhibition of ABCB1 in human KBV1 cells assessed as potentiation of vincristine-induced cytotoxicity by measuring vincristine resistance ratio at 200 nM after 72 hrs by MTT assay relative to parental KB-3-1 cells (reference value: 356). It counts as cell-based. To be noted: kbv1, 72 h, 0.2 µM. The gist of the method:
as §1

The target is the same in series [22]. The series is described as follows: Inhibition of human ABCB1-mediated efflux transfected in HEK293 cells assessed as accumulation of fluorescent dye at 1 uM by calcein-AM dye based FACS analysis. It counts as cell-based. The note with it: hek293, 1 µM. The gist of the method: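 The HEK293 cells, transfected with human ABCB1 (parental HEK293 as control), were trypsinized and resuspended in IMDM with 5% FCS. Calcein-AM was added to 3 × 10^5 cells in 4 mL, with or without test compound (single 1 μM or a concentration series) or 3 μM tariquidar. Fluorescence was read immediately by flow cytometry. Results are the mean ± SEM of at least three experiments.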

For series [23], the system named is KB 3-1. The series is described as follows: Potentiation of colchicine-induced apoptosis in human KB-3-1 cells assessed as early apoptotic cells at 1 uM after 48 hrs by Annexin V-FITC/propidium iodide staining based FACS analysis (reference value: 30.5%). It counts as functional.

T1 sequence (P08183 whole entry): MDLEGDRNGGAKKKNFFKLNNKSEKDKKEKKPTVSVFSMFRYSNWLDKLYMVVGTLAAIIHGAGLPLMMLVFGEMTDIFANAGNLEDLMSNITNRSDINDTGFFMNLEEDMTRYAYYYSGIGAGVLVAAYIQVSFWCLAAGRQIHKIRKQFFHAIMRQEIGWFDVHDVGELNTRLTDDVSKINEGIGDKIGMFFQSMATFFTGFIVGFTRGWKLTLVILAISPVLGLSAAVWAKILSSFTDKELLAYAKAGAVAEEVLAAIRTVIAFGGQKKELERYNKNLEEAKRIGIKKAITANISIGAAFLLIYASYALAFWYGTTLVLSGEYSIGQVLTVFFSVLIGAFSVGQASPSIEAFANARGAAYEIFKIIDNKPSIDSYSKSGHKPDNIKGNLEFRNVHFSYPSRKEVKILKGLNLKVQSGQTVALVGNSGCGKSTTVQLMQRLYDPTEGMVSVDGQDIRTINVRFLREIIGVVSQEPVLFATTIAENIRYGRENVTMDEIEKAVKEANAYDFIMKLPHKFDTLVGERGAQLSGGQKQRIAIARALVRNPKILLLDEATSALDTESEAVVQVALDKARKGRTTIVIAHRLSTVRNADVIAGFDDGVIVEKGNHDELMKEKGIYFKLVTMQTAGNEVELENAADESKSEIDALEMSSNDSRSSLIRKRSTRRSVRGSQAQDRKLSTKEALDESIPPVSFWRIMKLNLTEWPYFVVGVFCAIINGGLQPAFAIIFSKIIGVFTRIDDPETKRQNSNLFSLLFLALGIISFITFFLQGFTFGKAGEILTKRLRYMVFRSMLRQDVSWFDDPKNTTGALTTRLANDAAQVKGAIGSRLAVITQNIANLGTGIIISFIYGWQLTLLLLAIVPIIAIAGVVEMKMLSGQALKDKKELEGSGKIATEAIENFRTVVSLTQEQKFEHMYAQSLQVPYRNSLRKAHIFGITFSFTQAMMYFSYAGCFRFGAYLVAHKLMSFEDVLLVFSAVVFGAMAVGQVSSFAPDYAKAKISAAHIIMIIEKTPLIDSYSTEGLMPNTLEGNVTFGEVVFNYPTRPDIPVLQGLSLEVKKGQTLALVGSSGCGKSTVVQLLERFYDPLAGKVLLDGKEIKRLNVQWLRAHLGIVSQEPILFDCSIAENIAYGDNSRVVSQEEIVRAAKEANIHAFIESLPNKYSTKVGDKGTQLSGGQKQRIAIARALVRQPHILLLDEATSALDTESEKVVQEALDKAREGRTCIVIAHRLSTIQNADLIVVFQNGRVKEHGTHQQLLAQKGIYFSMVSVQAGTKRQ

With `COc1ccc2cc1Oc1ccc(cc1)C[C@H]1c3cc(c(OC)cc3CCN1C)Oc1c(OC)c(OC)c(OC)c3c1[C@H](C2)N(C)CC3` [HERNANDEZINE], the Ratio is recorded as 26 in [1]; 2 in [2]; 433 in series [3]; 5 in series [4]; 3 in series [5]; 46 in [6]. Moreover, the Ratio in series [7] stood at 10; in series [9] it was 19; in series [10], 1; in series [11] it was 8; in series [12] it was 4; in series [13], 3. Moreover, the Ratio is reported as 7 in series [15], 11 in [16], 11 in [18] and 34 in series [21]. For the same compound, the Activity was 6.7% in the series on KB-V1 [8], 26.4% with KB 3-1 [14] and 31.1% in the series on KB 3-1 [23]. Besides, the results for the viability at 1 µM in the series on KB 3-1 [17], in the series on KB 3-1 [19] and in the series with KB-V1 [20] were 88.8%, 37.4% and 87.6%, respectively. Moreover, the “inhibition (INH)” value in [22] is “Active”.
